Test results from ChEMBL document CHEMBL2040792, “New chromene scaffolds for adenosine A(2A) receptors: synthesis, pharmacology and structure-activity relationships” (Eur J Med Chem, 2012).

Target: T1, Adenosine receptor A1 (Homo sapiens) (UniProt P30542)
T1 sequence (whole entry): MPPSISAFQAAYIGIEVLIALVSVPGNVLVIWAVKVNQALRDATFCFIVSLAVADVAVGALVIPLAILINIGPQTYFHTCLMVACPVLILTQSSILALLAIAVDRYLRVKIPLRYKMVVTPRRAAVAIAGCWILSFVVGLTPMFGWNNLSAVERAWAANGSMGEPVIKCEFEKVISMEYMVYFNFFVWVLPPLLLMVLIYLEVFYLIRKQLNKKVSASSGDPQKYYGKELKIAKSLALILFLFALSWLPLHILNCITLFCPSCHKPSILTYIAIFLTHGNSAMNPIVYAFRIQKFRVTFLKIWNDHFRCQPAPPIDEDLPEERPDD
Test: Displacement of [3H]DPCPX from human adenosine A1 receptor expressed in CHO cells at 10 uM after 60 mins by beta scintillation counting
Format: cell-based
Summary of the method: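 CHO-A1 membranes (15 µg protein) in Hepes/NaCl/MgCl2 buffer with adenosine deaminase, pH 7.4. Test compound at 10 µM with 2 nM [3H]DPCPX, 60 min at 25 °C, in duplicate. Nonspecific binding with 10 µM (R)-PIA. Percent inhibition read after filtration.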

SMILES | inhibition
O=C(NCCCN1CCN(CCCNC(=O)c2cc3ccccc3oc2=O)CC1)c1cc2ccccc2oc1=O | 9%
COc1cccc2cc(C(=O)NCC(O)CO)c(=O)oc12 (configuration not stated) | 14%
COc1cccc2cc(C(=O)NC(CO)(CO)CO)c(=N)oc12 | 19%
COCCNC(=O)c1cc2cc(Cl)ccc2oc1=N | 17%
N=c1oc2ccc(Br)cc2cc1C(=O)NCC(O)CO (configuration not stated) | 11%
COc1cccc2cc(C(=O)Nc3c(C#N)ncn3-c3ccc(F)cc3)c(=N)oc12 | 46%
COc1ccc(-n2cnc(C#N)c2NC(=O)c2cc3cccc(OC)c3oc2=N)cc1 | 37%
O=C(O)CNC(=O)c1cc2ccccc2oc1=O | 1%
N=c1oc2ccc(Br)cc2cc1C(=O)NC1CCCC1 | 17%
CCC(CO)NC(=O)c1cc2cc(Cl)ccc2oc1=N (configuration not stated) | 7%
COc1cccc2cc(C(=O)NCCCCCO)c(=N)oc12 | 44%
COc1cccc2cc(C(=O)NCCCO)c(=N)oc12 | 47%
COc1cccc2cc(C(=O)NCC(O)c3ccccc3)c(=N)oc12 (configuration not stated) | 55%
COc1cccc2cc(C(=O)Nc3c(C#N)ncn3-c3ccc(C#N)cc3)c(=N)oc12 | 18%
COc1cccc2c1OC(C)(O)C(C(C)=O)=C2 (configuration not stated) | 6%
COc1cccc2cc(C(=O)NCCCNC(=O)c3cc4cccc(OC)c4oc3=N)c(=N)oc12 | 31%
O=C(NCC(O)CO)c1cc2cccc(O)c2oc1=O (configuration not stated) | 4%

Target: T2, Adenosine receptor A2a (Homo sapiens, UniProt P29274)
T2 sequence (P29274 whole entry): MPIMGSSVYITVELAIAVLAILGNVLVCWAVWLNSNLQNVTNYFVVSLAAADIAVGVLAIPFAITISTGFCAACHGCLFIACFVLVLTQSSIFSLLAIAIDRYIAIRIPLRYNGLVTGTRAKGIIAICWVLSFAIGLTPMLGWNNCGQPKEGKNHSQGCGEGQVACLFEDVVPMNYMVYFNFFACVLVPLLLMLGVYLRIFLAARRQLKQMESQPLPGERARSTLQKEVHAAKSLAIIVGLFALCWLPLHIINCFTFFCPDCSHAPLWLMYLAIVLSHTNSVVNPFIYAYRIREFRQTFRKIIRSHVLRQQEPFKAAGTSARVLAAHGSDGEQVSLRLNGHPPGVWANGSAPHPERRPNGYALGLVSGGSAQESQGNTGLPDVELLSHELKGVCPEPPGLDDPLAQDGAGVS
Test: Displacement of [3H]ZM241385 from human adenosine A2A receptor expressed in human HeLa cells at 10 uM after 30 mins by beta scintillation counting
Format: cell-based
Summary of the method: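 Single-point screen at 10 µM on HeLa-A2A membranes (10 µg protein), Tris/EDTA/MgCl2 buffer with adenosine deaminase, pH 7.4. 3 nM [3H]ZM241385, 30 min at 25 °C, in duplicate. Nonspecific binding with 50 µM NECA. Percent inhibition.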

SMILES | inhibition
O=C(NCCCN1CCN(CCCNC(=O)c2cc3ccccc3oc2=O)CC1)c1cc2ccccc2oc1=O | 1%
COc1cccc2cc(C(=O)NCC(O)CO)c(=O)oc12 (configuration not stated) | 7%
COc1cccc2cc(C(=O)NC(CO)(CO)CO)c(=N)oc12 | 24%
COCCNC(=O)c1cc2cc(Cl)ccc2oc1=N | 10%
N=c1oc2ccc(Br)cc2cc1C(=O)NCC(O)CO (configuration not stated) | 8%
COc1cccc2cc(C(=O)Nc3c(C#N)ncn3-c3ccc(F)cc3)c(=N)oc12 | > 70%
COc1ccc(-n2cnc(C#N)c2NC(=O)c2cc3cccc(OC)c3oc2=N)cc1 | 58%
O=C(O)CNC(=O)c1cc2ccccc2oc1=O | 2%
N=c1oc2ccc(Br)cc2cc1C(=O)NC1CCCC1 | 5%
CCC(CO)NC(=O)c1cc2cc(Cl)ccc2oc1=N (configuration not stated) | 15%
COc1cccc2cc(C(=O)NCCCCCO)c(=N)oc12 | > 70%
COc1cccc2cc(C(=O)NCCCO)c(=N)oc12 | > 70%
COc1cccc2cc(C(=O)NCC(O)c3ccccc3)c(=N)oc12 (configuration not stated) | > 70%
COc1cccc2cc(C(=O)Nc3c(C#N)ncn3-c3ccc(C#N)cc3)c(=N)oc12 | 41%
COc1cccc2c1OC(C)(O)C(C(C)=O)=C2 (configuration not stated) | 10%
COc1cccc2cc(C(=O)NCCCNC(=O)c3cc4cccc(OC)c4oc3=N)c(=N)oc12 | > 70%
O=C(NCC(O)CO)c1cc2cccc(O)c2oc1=O (configuration not stated) | 11%

Target: T2, Adenosine receptor A2a
Test: Displacement of [3H]ZM241385 from human adenosine A2A receptor expressed in human HeLa cells after 30 mins by beta scintillation counting
Format: cell-based
Summary of the method: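 HeLa-A2A membranes (10 µg protein) in 50 mM Tris-HCl, 1 mM EDTA, 10 mM MgCl2, 2 UI/mL adenosine deaminase, pH 7.4, with 3 nM [3H]ZM241385. Nonspecific binding with 50 µM NECA. Incubated 30 min at 25 °C, in duplicate. Six concentrations (10 nM-100 µM); IC50 by nonlinear regression, converted to Ki by Cheng-Prusoff.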

SMILES | Ki
COc1cccc2cc(C(=O)Nc3c(C#N)ncn3-c3ccc(F)cc3)c(=N)oc12 | 631 nM
COc1cccc2cc(C(=O)NCCCCCO)c(=N)oc12 | 1000 nM
COc1cccc2cc(C(=O)NCCCO)c(=N)oc12 | 631 nM
COc1cccc2cc(C(=O)NCC(O)c3ccccc3)c(=N)oc12 (configuration not stated) | 501 nM
COc1cccc2cc(C(=O)NCCCNC(=O)c3cc4cccc(OC)c4oc3=N)c(=N)oc12 | 398 nM

Target: T3, Adenosine receptor A2b (Homo sapiens) (UniProt P29275)
T3 sequence (whole entry): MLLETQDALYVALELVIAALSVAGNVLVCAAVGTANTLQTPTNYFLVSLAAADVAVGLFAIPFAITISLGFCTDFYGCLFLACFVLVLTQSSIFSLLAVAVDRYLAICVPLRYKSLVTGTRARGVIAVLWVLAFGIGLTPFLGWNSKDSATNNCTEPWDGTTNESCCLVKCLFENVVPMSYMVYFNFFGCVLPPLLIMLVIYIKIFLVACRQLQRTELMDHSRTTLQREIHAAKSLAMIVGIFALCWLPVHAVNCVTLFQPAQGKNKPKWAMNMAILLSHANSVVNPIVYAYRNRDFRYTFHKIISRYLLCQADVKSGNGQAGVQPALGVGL
Test: Displacement of [3H]DPCPX from human adenosine A2B receptor expressed in HEK293 cells at 10 uM after 30 mins by beta scintillation counting
Format: cell-based
Summary of the method: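 Percent inhibition at 10 µM in HEK-293-A2B membranes (18 µg protein), pH 6.5 Tris buffer with benzamidine, bacitracin and adenosine deaminase. 35 nM [3H]DPCPX, 30 min at 25 °C, in duplicate. Nonspecific binding with 400 µM NECA.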

SMILES | inhibition
O=C(NCCCN1CCN(CCCNC(=O)c2cc3ccccc3oc2=O)CC1)c1cc2ccccc2oc1=O | 22%
COc1cccc2cc(C(=O)NCC(O)CO)c(=O)oc12 (configuration not stated) | 25%
COc1cccc2cc(C(=O)NC(CO)(CO)CO)c(=N)oc12 | 28%
COCCNC(=O)c1cc2cc(Cl)ccc2oc1=N | 9%
N=c1oc2ccc(Br)cc2cc1C(=O)NCC(O)CO (configuration not stated) | 4%
COc1cccc2cc(C(=O)Nc3c(C#N)ncn3-c3ccc(F)cc3)c(=N)oc12 | 30%
COc1ccc(-n2cnc(C#N)c2NC(=O)c2cc3cccc(OC)c3oc2=N)cc1 | 5%
O=C(O)CNC(=O)c1cc2ccccc2oc1=O | 9%
N=c1oc2ccc(Br)cc2cc1C(=O)NC1CCCC1 | 28%
CCC(CO)NC(=O)c1cc2cc(Cl)ccc2oc1=N (configuration not stated) | 9%
COc1cccc2cc(C(=O)NCCCCCO)c(=N)oc12 | > 70%
COc1cccc2cc(C(=O)NCCCO)c(=N)oc12 | 42%
COc1cccc2cc(C(=O)NCC(O)c3ccccc3)c(=N)oc12 (configuration not stated) | > 70%
COc1cccc2cc(C(=O)Nc3c(C#N)ncn3-c3ccc(C#N)cc3)c(=N)oc12 | 10%
COc1cccc2c1OC(C)(O)C(C(C)=O)=C2 (configuration not stated) | 24%
COc1cccc2cc(C(=O)NCCCNC(=O)c3cc4cccc(OC)c4oc3=N)c(=N)oc12 | > 70%
O=C(NCC(O)CO)c1cc2cccc(O)c2oc1=O (configuration not stated) | 29%

Target: T4, Adenosine receptor A2b (Homo sapiens, UniProt P29275)
T4 sequence (P29275 whole entry): T3 sequence (whole entry)
Test: Displacement of [3H]DPCPX from human adenosine A2B receptor expressed in HEK293 cells after 30 mins by beta scintillation counting
Format: cell-based
Summary of the method: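 HEK-293-A2B membranes (18 µg protein) in 50 mM Tris-HCl, 1 mM EDTA, 10 mM MgCl2, 0.1 mM benzamidine, 10 µg/mL bacitracin, 2 UI/mL adenosine deaminase, pH 6.5, with 35 nM [3H]DPCPX. Nonspecific binding with 400 µM NECA. Incubated 30 min at 25 °C, in duplicate. Six concentrations (10 nM-100 µM); IC50 by nonlinear regression, Ki by Cheng-Prusoff.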

SMILES | Ki
COc1cccc2cc(C(=O)NCCCCCO)c(=N)oc12 | 1260 nM
COc1cccc2cc(C(=O)NCC(O)c3ccccc3)c(=N)oc12 (configuration not stated) | 1000 nM
COc1cccc2cc(C(=O)NCCCNC(=O)c3cc4cccc(OC)c4oc3=N)c(=N)oc12 | 10000 nM

Target: T5, Adenosine receptor A3 (Homo sapiens) (UniProt P0DMS8)
T5 sequence (whole entry): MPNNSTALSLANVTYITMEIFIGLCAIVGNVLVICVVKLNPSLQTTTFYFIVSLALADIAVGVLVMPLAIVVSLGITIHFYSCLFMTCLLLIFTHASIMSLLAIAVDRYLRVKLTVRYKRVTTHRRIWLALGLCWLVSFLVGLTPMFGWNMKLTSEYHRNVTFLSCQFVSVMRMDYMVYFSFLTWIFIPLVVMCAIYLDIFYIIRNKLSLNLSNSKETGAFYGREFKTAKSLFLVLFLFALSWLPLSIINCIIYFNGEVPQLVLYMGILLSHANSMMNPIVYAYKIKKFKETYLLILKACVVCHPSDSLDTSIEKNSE
Test: Displacement of [3H]NECA from human adenosine A3 receptor expressed in human HeLa cells at 10 uM after 180 mins by beta scintillation counting
Format: cell-based
Summary of the method: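 HeLa-A3 membranes (90 µg protein) in 50 mM Tris-HCl, 1 mM EDTA, 5 mM MgCl2, 2 UI/mL adenosine deaminase, pH 7.4. Test compound at 10 µM with 30 nM [3H]NECA, 180 min at 25 °C, in triplicate. Nonspecific binding with 100 µM (R)-PIA. Percent inhibition read after GF/B filtration.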

SMILES | inhibition
O=C(NCCCN1CCN(CCCNC(=O)c2cc3ccccc3oc2=O)CC1)c1cc2ccccc2oc1=O | 15%
COc1cccc2cc(C(=O)NCC(O)CO)c(=O)oc12 (configuration not stated) | 1%
COc1cccc2cc(C(=O)NC(CO)(CO)CO)c(=N)oc12 | 18%
COCCNC(=O)c1cc2cc(Cl)ccc2oc1=N | 13%
N=c1oc2ccc(Br)cc2cc1C(=O)NCC(O)CO (configuration not stated) | 10%
COc1cccc2cc(C(=O)Nc3c(C#N)ncn3-c3ccc(F)cc3)c(=N)oc12 | 20%
COc1ccc(-n2cnc(C#N)c2NC(=O)c2cc3cccc(OC)c3oc2=N)cc1 | 42%
O=C(O)CNC(=O)c1cc2ccccc2oc1=O | 0%
N=c1oc2ccc(Br)cc2cc1C(=O)NC1CCCC1 | 0%
CCC(CO)NC(=O)c1cc2cc(Cl)ccc2oc1=N (configuration not stated) | 0%
COc1cccc2cc(C(=O)NCCCCCO)c(=N)oc12 | 13%
COc1cccc2cc(C(=O)NCCCO)c(=N)oc12 | 1%
COc1cccc2cc(C(=O)NCC(O)c3ccccc3)c(=N)oc12 (configuration not stated) | 8%
COc1cccc2cc(C(=O)Nc3c(C#N)ncn3-c3ccc(C#N)cc3)c(=N)oc12 | 1%
COc1cccc2c1OC(C)(O)C(C(C)=O)=C2 (configuration not stated) | 30%
COc1cccc2cc(C(=O)NCCCNC(=O)c3cc4cccc(OC)c4oc3=N)c(=N)oc12 | 11%
O=C(NCC(O)CO)c1cc2cccc(O)c2oc1=O (configuration not stated) | 22%

Target: T2, Adenosine receptor A2a
Test: Antagonist activity at human adenosine A2A receptor expressed in CHO cells assessed as inhibition of NECA-induced cAMP accumulation incubated for 15 mins prior to NECA-induction measured after 15 mins by enzyme immunoassay relative to control
Format: functional, cell-based
Summary of the method: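 Stably transfected CHO cells grown with dialyzed FBS, washed in DMEM F-12 with 25 mM HEPES pH 7.4 and 30 μM rolipram. Antagonist preincubated 15 min, then NECA (0.1 nM-1 mM) added for a further 15 min. cAMP measured by enzyme immunoassay. NECA curves fitted to a sigmoidal equation; pKB derived from the EC50 shift at one antagonist concentration.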

SMILES | pKb
COc1cccc2cc(C(=O)Nc3c(C#N)ncn3-c3ccc(F)cc3)c(=N)oc12 | 6.02
